Laboratory results published in ChEMBL document CHEMBL4842318, “A γ-lactam siderophore antibiotic effective against multidrug-resistant Pseudomonas aeruginosa, Klebsiella pneumoniae, and Acinetobacter spp” (Eur J Med Chem, 2021).
Values after ≈ are worked out from the molar mass of the structure shown.

How the values were obtained:
Acinetobacter baumannii [1] = assay: Antibacterial activity against panel of 198 clinical isolates Acinetobacter baumannii assessed as inhibition of bacterial growth by microdilution method; assay type: functional
Acinetobacter baumannii [2] = assay: Antibacterial activity against 98 member subset of carbapenem resistant Acinetobacter baumannii assessed as assessed as inhibition of bacterial growth by microdilution method; assay type: functional
Summary of the method: (§1)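 Broth microdilution in Chelex-treated, iron-depleted cation-adjusted Mueller-Hinton broth, following the protocol used for siderophore-containing antibiotics; inoculum lowered to 6 × 10^4 cfu/mL; MIC read as growth inhibition, in μg/mL.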

[3] = Inhibition of Acinetobacter sp. strain ATCC 27244 PBP3 expressed in Escherichia coli BL21 (DE3) assessed as reduction in fluorescence intensity using Bocillin-protein as fluorescent substrate by SDS PAGE analysis
Acinetobacter baumannii [4] = assay: Antibacterial activity against carbapenem resistant Acinetobacter baumannii isolate PR-314 assessed as bacterial growth inhibition by microdilution method; assay type: functional; summary of the method: as §1
Acinetobacter baumannii [5] = assay: Antibacterial activity against carbapenem resistant Acinetobacter baumannii isolate PR-319 assessed as bacterial growth inhibition by microdilution method; assay type: functional; summary of the method: as §1
Acinetobacter baumannii [6] = assay: Antibacterial activity against carbapenem resistant Acinetobacter baumannii isolate PR-325 assessed as bacterial growth inhibition by microdilution method; assay type: functional; summary of the method: as §1
Acinetobacter baumannii [7] = assay: Antibacterial activity against carbapenem resistant Acinetobacter baumannii isolate PR-326 assessed as bacterial growth inhibition by microdilution method; assay type: functional; summary of the method: as §1
Acinetobacter baumannii [8] = assay: Antibacterial activity against carbapenem susceptible Acinetobacter baumannii isolate PR-340 assessed as bacterial growth inhibition by microdilution method; assay type: functional
Summary of the method: (§2)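 Broth microdilution MIC in iron-depleted (Chelex resin-treated) cation-adjusted Mueller-Hinton broth, following the protocol used for siderophore-containing antibiotics. Inoculum was lowered to 6 × 10^4 cfu/mL.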

Acinetobacter baumannii [9] = assay: Antibacterial activity against carbapenem resistant Acinetobacter baumannii isolate PR-342 assessed as bacterial growth inhibition by microdilution method; assay type: functional; summary of the method: as §1
Acinetobacter baumannii [10] = assay: Antibacterial activity against carbapenem resistant Acinetobacter baumannii isolate PR-345 assessed as bacterial growth inhibition by microdilution method; assay type: functional; summary of the method: as §1
Acinetobacter baumannii [11] = assay: Antibacterial activity against carbapenem resistant Acinetobacter baumannii isolate PR-351 assessed as bacterial growth inhibition by microdilution method; assay type: functional; summary of the method: as §1
Acinetobacter baumannii [12] = assay: Antibacterial activity against carbapenem resistant Acinetobacter baumannii isolate PR-380 assessed as bacterial growth inhibition by microdilution method; assay type: functional; summary of the method: as §1
Acinetobacter baumannii [13] = assay: Antibacterial activity against carbapenem resistant Acinetobacter baumannii isolate PR-384 assessed as bacterial growth inhibition by microdilution method; assay type: functional; summary of the method: as §1
Acinetobacter baumannii [14] = assay: Antibacterial activity against carbapenem resistant Acinetobacter baumannii isolate PR-387 assessed as bacterial growth inhibition by microdilution method; assay type: functional; summary of the method: as §1
Acinetobacter baumannii [15] = assay: Antibacterial activity against carbapenem resistant Acinetobacter baumannii isolate PR-399 assessed as bacterial growth inhibition by microdilution method; assay type: functional; summary of the method: as §1
Acinetobacter baumannii [16] = assay: Antibacterial activity against carbapenem resistant Acinetobacter baumannii isolate PR-401 assessed as bacterial growth inhibition by microdilution method; assay type: functional; summary of the method: as §1
Acinetobacter baumannii [17] = assay: Antibacterial activity against carbapenem resistant Acinetobacter baumannii isolate PR-423 assessed as bacterial growth inhibition by microdilution method; assay type: functional; summary of the method: as §1
Acinetobacter baumannii [18] = assay: Antibacterial activity against carbapenem resistant Acinetobacter baumannii isolate PR-459 assessed as bacterial growth inhibition by microdilution method; assay type: functional; summary of the method: as §1
Acinetobacter baumannii [19] = assay: Antibacterial activity against carbapenem resistant Acinetobacter baumannii isolate PR-482 assessed as bacterial growth inhibition by microdilution method; assay type: functional; summary of the method: as §1
[20] = Antibacterial activity against carbapenem susceptible Acinetobacter nosocomialis isolate PR-362 assessed as bacterial growth inhibition by microdilution method; assay type: functional; summary of the method: as §2
[21] = Antibacterial activity against carbapenem susceptible Acinetobacter nosocomialis isolate PR-365 assessed as bacterial growth inhibition by microdilution method; assay type: functional; summary of the method: as §2
[22] = Antibacterial activity against carbapenem susceptible Acinetobacter nosocomialis isolate PR-412 assessed as bacterial growth inhibition by microdilution method; assay type: functional; summary of the method: as §2
[23] = Antibacterial activity against carbapenem susceptible Acinetobacter nosocomialis isolate PR-491 assessed as bacterial growth inhibition by microdilution method; assay type: functional; summary of the method: as §2
Acinetobacter baumannii [24] = assay: Antibacterial activity against carbapenem susceptible Acinetobacter baumannii isolate PR-434 assessed as bacterial growth inhibition by microdilution method; assay type: functional; summary of the method: as §2
Acinetobacter baumannii [25] = assay: Antibacterial activity against carbapenem susceptible Acinetobacter baumannii isolate PR-452 assessed as bacterial growth inhibition by microdilution method; assay type: functional; summary of the method: as §2
Acinetobacter baumannii [26] = assay: Antibacterial activity against carbapenem susceptible Acinetobacter baumannii isolate PR-464 assessed as bacterial growth inhibition by microdilution method; assay type: functional; summary of the method: as §2
Pseudomonas aeruginosa [27] = assay: Antibacterial activity against wild type Pseudomonas aeruginosa isolate PR-545 assessed as inhibition of bacterial growth by microdilution method; assay type: functional; summary of the method: as §2
Pseudomonas aeruginosa [28] = assay: Antibacterial activity against wild type Pseudomonas aeruginosa isolate PR-548 assessed as inhibition of bacterial growth by microdilution method; assay type: functional; summary of the method: as §2
Pseudomonas aeruginosa [29] = assay: Antibacterial activity against wild type Pseudomonas aeruginosa isolate PR-567 assessed as inhibition of bacterial growth by microdilution method; assay type: functional; summary of the method: as §2
Pseudomonas aeruginosa [30] = assay: Antibacterial activity against wild type Pseudomonas aeruginosa isolate PR-672 assessed as inhibition of bacterial growth by microdilution method; assay type: functional; summary of the method: as §2
Pseudomonas aeruginosa [31] = assay: Antibacterial activity against wild type Pseudomonas aeruginosa isolate PR-604 assessed as inhibition of bacterial growth by microdilution method; assay type: functional; summary of the method: as §2
Pseudomonas aeruginosa [32] = assay: Antibacterial activity against wild type Pseudomonas aeruginosa isolate PR-638 assessed as inhibition of bacterial growth by microdilution method; assay type: functional; summary of the method: as §2
Pseudomonas aeruginosa [33] = assay: Antibacterial activity against wild type Pseudomonas aeruginosa isolate PR-676 assessed as inhibition of bacterial growth by microdilution method; assay type: functional; summary of the method: as §2
Pseudomonas aeruginosa [34] = assay: Antibacterial activity against wild type Pseudomonas aeruginosa isolate PR-503 assessed as inhibition of bacterial growth by microdilution method; assay type: functional; summary of the method: as §2
Pseudomonas aeruginosa [35] = assay: Antibacterial activity against Pseudomonas aeruginosa isolate PR-564 leucine at 533 residue assessed as inhibition of bacterial growth by microdilution method; assay type: functional; summary of the method: as §1
Pseudomonas aeruginosa [36] = assay: Antibacterial activity against wild type Pseudomonas aeruginosa isolate PR-606 assessed as inhibition of bacterial growth by microdilution method; assay type: functional; summary of the method: as §2
Pseudomonas aeruginosa [37] = assay: Antibacterial activity against Pseudomonas aeruginosa isolate PR-627 leucine at 533 residue assessed as inhibition of bacterial growth by microdilution method; assay type: functional; summary of the method: as §1
Pseudomonas aeruginosa [38] = assay: Antibacterial activity against wild type Pseudomonas aeruginosa isolate PR-635 assessed as inhibition of bacterial growth by microdilution method; assay type: functional; summary of the method: as §2
Pseudomonas aeruginosa [39] = assay: Antibacterial activity against wild type Pseudomonas aeruginosa isolate PR-636 leucine at 533 residue assessed as inhibition of bacterial growth by microdilution method; assay type: functional; summary of the method: as §2
Pseudomonas aeruginosa [40] = assay: Antibacterial activity against wild type Pseudomonas aeruginosa isolate PR-651 leucine at 533 residue assessed as inhibition of bacterial growth by microdilution method; assay type: functional; summary of the method: as §2
Pseudomonas aeruginosa [41] = assay: Antibacterial activity against wild type Pseudomonas aeruginosa isolate PR-668 leucine at 533 residue assessed as inhibition of bacterial growth by microdilution method; assay type: functional; summary of the method: as §2
Pseudomonas aeruginosa [42] = assay: Antibacterial activity against wild type Pseudomonas aeruginosa isolate PR-673 leucine at 533 residue assessed as inhibition of bacterial growth by microdilution method; assay type: functional; summary of the method: as §2
Pseudomonas aeruginosa [43] = assay: Antibacterial activity against wild type Pseudomonas aeruginosa isolate PR-677 assessed as inhibition of bacterial growth by microdilution method; assay type: functional; summary of the method: as §2
Pseudomonas aeruginosa [44] = assay: Antibacterial activity against wild type Pseudomonas aeruginosa isolate PR-680 leucine at 533 residue assessed as inhibition of bacterial growth by microdilution method; assay type: functional; summary of the method: as §2
Pseudomonas aeruginosa [45] = assay: Antibacterial activity against wild type Pseudomonas aeruginosa isolate PR-688 leucine at 533 residue assessed as inhibition of bacterial growth by microdilution method; assay type: functional; summary of the method: as §2
Pseudomonas aeruginosa [46] = assay: Antibacterial activity against wild type Pseudomonas aeruginosa isolate PR-699 assessed as inhibition of bacterial growth by microdilution method; assay type: functional; summary of the method: as §2
Pseudomonas aeruginosa [47] = assay: Antibacterial activity against Pseudomonas aeruginosa AR-BANK#0229; assay type: functional; summary of the method: as §1

C[C@@H](O)[C@H]1C(=O)N2C(C(=O)O)=C(S[C@@H]3CN[C@H](C(=O)N(C)C)C3)[C@H](C)[C@H]12 [MEROPENEM]
MIC50 (Acinetobacter baumannii [1]): 8 µg/mL (≈ 20.9 µM)
MIC90 (Acinetobacter baumannii [1]): > 64 µg/mL
MIC90 (Acinetobacter baumannii [2]): > 64 µg/mL

C[C@@H](O)[C@H]1C(=O)N2C(C(=O)O)=C(S[C@@H]3CN[C@H](CNS(N)(=O)=O)C3)[C@H](C)[C@H]12 [DORIPENEM]
IC50 [3]: 2.3 µM

CC1(C)[C@H](C(=O)O)N2C(=O)C[C@H]2S1(=O)=O [SULBACTAM]
MIC (Acinetobacter baumannii [4]): 16 µg/mL
MIC (Acinetobacter baumannii [5]): > 32 µg/mL
MIC (Acinetobacter baumannii [6]): 32 µg/mL
MIC (Acinetobacter baumannii [7]): 2 µg/mL
MIC (Acinetobacter baumannii [8]): 4 µg/mL
MIC (Acinetobacter baumannii [9]): > 32 µg/mL
MIC (Acinetobacter baumannii [10]): 16 µg/mL
MIC (Acinetobacter baumannii [11]): 16 µg/mL
MIC (Acinetobacter baumannii [12]): 16 µg/mL
MIC (Acinetobacter baumannii [13]): 16 µg/mL
MIC (Acinetobacter baumannii [14]): 16 µg/mL
MIC (Acinetobacter baumannii [15]): 16 µg/mL
MIC (Acinetobacter baumannii [16]): 16 µg/mL
MIC (Acinetobacter baumannii [17]): 16 µg/mL
MIC (Acinetobacter baumannii [18]): 32 µg/mL
MIC (Acinetobacter baumannii [19]): 32 µg/mL
MIC [20]: 1 µg/mL
MIC [21]: 1 µg/mL
MIC [22]: 2 µg/mL
MIC [23]: 2 µg/mL
MIC (Acinetobacter baumannii [24]): 8 µg/mL
MIC (Acinetobacter baumannii [25]): 1 µg/mL
MIC (Acinetobacter baumannii [26]): 1 µg/mL

CC(C)(O/N=C(\C(=O)N[C@H]1CN2CC(C(=O)NCCN3C(=O)c4cc(O)c(O)cc4C3=O)=C(C(=O)O)N2C1=O)c1csc(N)n1)C(=O)O (stereo in doubt)
MIC (Pseudomonas aeruginosa [27]): ≤ 0.25 µg/mL
MIC (Pseudomonas aeruginosa [28]): ≤ 0.25 µg/mL
MIC (Pseudomonas aeruginosa [29]): ≤ 0.25 µg/mL
MIC (Pseudomonas aeruginosa [30]): ≤ 0.25 µg/mL
MIC (Pseudomonas aeruginosa [31]): ≤ 0.25 µg/mL
MIC (Pseudomonas aeruginosa [32]): > 16 µg/mL
MIC (Pseudomonas aeruginosa [33]): 16 µg/mL (≈ 23.3 µM)
MIC (Pseudomonas aeruginosa [34]): 16 µg/mL (≈ 23.3 µM)
MIC (Pseudomonas aeruginosa [35]): > 16 µg/mL
MIC (Pseudomonas aeruginosa [36]): 16 µg/mL (≈ 23.3 µM)
MIC (Pseudomonas aeruginosa [37]): > 16 µg/mL
MIC (Pseudomonas aeruginosa [38]): 16 µg/mL (≈ 23.3 µM)
MIC (Pseudomonas aeruginosa [39]): > 16 µg/mL
MIC (Pseudomonas aeruginosa [40]): > 16 µg/mL
MIC (Pseudomonas aeruginosa [41]): > 16 µg/mL
MIC (Pseudomonas aeruginosa [42]): > 16 µg/mL
MIC (Pseudomonas aeruginosa [43]): 16 µg/mL (≈ 23.3 µM)
MIC (Pseudomonas aeruginosa [44]): > 16 µg/mL
MIC (Pseudomonas aeruginosa [45]): > 16 µg/mL
MIC (Pseudomonas aeruginosa [46]): > 16 µg/mL
MIC (Pseudomonas aeruginosa [47]): 0.25 µg/mL (≈ 0.364 µM)

C[C@H]1[C@H](NC(=O)/C(=N\OC(C)(C)C(=O)O)c2csc(N)n2)C(=O)N1S(=O)(=O)O [AZTREONAM]
MIC50 (Acinetobacter baumannii [2]): > 32 µg/mL
MIC90 (Acinetobacter baumannii [2]): > 32 µg/mL

CC(C)(O/N=C(\C(=O)N[C@@H]1C(=O)N2C(C(=O)[O-])=C(C[n+]3ccccc3)CS[C@H]12)c1csc(N)n1)C(=O)O [CEFTAZIDIME]
MIC50 (Acinetobacter baumannii [1]): 64 µg/mL (≈ 117 µM)
MIC90 (Acinetobacter baumannii [1]): > 64 µg/mL
MIC50 (Acinetobacter baumannii [2]): > 64 µg/mL
MIC90 (Acinetobacter baumannii [2]): > 64 µg/mL
